Assay results as given in ChEMBL document CHEMBL1687750, “Nonclinical pharmacokinetics of oseltamivir and oseltamivir carboxylate in the central nervous system” (Antimicrob Agents Chemother, 2009).

Tested on: CCOC(=O)C1=C[C@@H](OC(CC)CC)[C@H](NC(C)=O)[C@@H](N)C1
Assay: Activity of human MDR1-mediated drug permeability expressed in pig LLC-PK1 cells
Format: cell-based
Summary of the method: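 P-gp-transfected LLC-PK1 monolayers; 14C-labelled substrate (0.1 to 10 mM) plus Lucifer yellow added to the apical or basolateral donor side, ± elacridar 1 μM; 37°C, 5% CO2; acceptor sampled at 30 min and 1, 2, 3 h and counted by scintillation; Pe from the 3 h point, not corrected for marker flux; B-to-A/A-to-B ratio; three inserts per condition, mean.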

ATP-dependent translocase ABCB1 (Homo sapiens)
Km: 4.2 mM | Vmax: 0.000534 µmol/min
